Laboratory results published in ChEMBL document CHEMBL2384929, “Synthesis and biological evaluation of fluoro analogues of antimitotic phenstatin” (Bioorg Med Chem, 2013).

Legend:
MDA-MB-468 = assay: Cytotoxicity against human MDA-MB-468 cells assessed as growth inhibition at 10 uM after 48 hrs by SRB assay; format: functional; details: MDA-MB-468, 48 h, read-out: GI
Method in brief: (§1)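 Single-dose NCI 60-cell screen at 10 µM with 48 h exposure and sulforhodamine B read-out. Values are percentage growth per cell line. A summary ratio counts cell lines with 0–50% growth over all cell lines tested.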

NCI/ADR-RES = assay: Cytotoxicity against human NCI/ADR-RES cells assessed as growth inhibition at 10 uM after 48 hrs by SRB assay; format: functional; details: read-out: GI; method in brief: as §1
PC-3 = assay: Cytotoxicity against human PC3 cells assessed as growth inhibition at 10 uM after 48 hrs by SRB assay; format: functional; details: PC-3, 48 h, read-out: GI; method in brief: as §1
UO-31 = assay: Cytotoxicity against human UO31 cells assessed as growth inhibition at 10 uM after 48 hrs by SRB assay; format: functional; details: UO-31, 48 h, read-out: GI; method in brief: as §1
UACC-257 = assay: Cytotoxicity against human UACC257 cells assessed as growth inhibition at 10 uM after 48 hrs by SRB assay; format: functional; details: UACC-257, 48 h, read-out: GI; method in brief: as §1
SW-620 = assay: Cytotoxicity against human SW620 cells assessed as growth inhibition at 10 uM after 48 hrs by SRB assay; format: functional; details: SW-620, 48 h, read-out: GI; method in brief: as §1
HCC 2998 = assay: Cytotoxicity against human HCC2998 cells assessed as growth inhibition at 10 uM after 48 hrs by SRB assay; format: functional; details: HCC 2998, 48 h, read-out: GI; method in brief: as §1
KM12 = assay: Cytotoxicity against human KM12 cells assessed as growth inhibition at 10 uM after 48 hrs by SRB assay; format: functional; details: KM12, 48 h, read-out: GI; method in brief: as §1
SNB-75 = assay: Cytotoxicity against human SNB75 cells assessed as growth inhibition at 10 uM after 48 hrs by SRB assay; format: functional; details: SNB-75, 48 h, read-out: GI; method in brief: as §1
HOP-62 = assay: Cytotoxicity against human HOP62 cells assessed as growth inhibition at 10 uM after 48 hrs by SRB assay; format: functional; details: HOP-62, 48 h, read-out: GI; method in brief: as §1
NCI-H522 = assay: Cytotoxicity against human NCI-H522 cells assessed as growth inhibition at 10 uM after 48 hrs by SRB assay; format: functional; details: NCI-H522, 48 h, read-out: GI; method in brief: as §1
SR = assay: Cytotoxicity against human SR cells assessed as growth inhibition at 10 uM after 48 hrs by SRB assay; format: functional; details: read-out: GI; method in brief: as §1
Ovis aries = organism: Ovis aries; assay: Inhibition of sheep brain tubulin assembly at 100 uM by DAPI staining-based fluorescence assay
Method in brief: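 Tubulin from sheep brain, purified by two assembly–disassembly cycles, at about 2–3 mg/mL in 0.1 M MES, 0.5 mM MgCl2, 1 mM EGTA, 1 mM GTP, pH 6.6. Assembly followed by DAPI fluorescence at 37 °C. Single-point inhibition tested at 100 µM. IC50 is the concentration halving the assembly rate relative to no compound, mean of two experiments, with reference inhibitors run the same day.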

COc1ccc(C(=O)c2cc(F)c(F)c(OC)c2F)c(OC)c1NC(C)=O
inhibition of growth at 10 µM (MDA-MB-468): 81%
inhibition of growth at 10 µM (NCI/ADR-RES): 55%
inhibition of growth at 10 µM (PC-3): 27%
inhibition of growth at 10 µM (UO-31): 30%
inhibition of growth at 10 µM (UACC-257): 21%
inhibition of growth at 10 µM (SW-620): 37%
inhibition of growth at 10 µM (HCC 2998): 31%
inhibition of growth at 10 µM (KM12): 57%
inhibition of growth at 10 µM (SNB-75): 44%
inhibition of growth at 10 µM (HOP-62): 30%
inhibition of growth at 10 µM (NCI-H522): 83%
inhibition of growth at 10 µM (SR): 49%
inhibition (Ovis aries): 39%
